“Also recorded” adds a separate entry of the source. Read-outs that look alike come from different tables or passages of the source. Each block holds one compound with its values, some of them ahead of it.
Columns and labels:
A2B ARs [1] = target: T1, A2B ARs (Homo sapiens, UniProt P29275); assay: Stimulation of adenylyl cyclase activity; assay type: biochemical
T1 sequence (P29275 1-332): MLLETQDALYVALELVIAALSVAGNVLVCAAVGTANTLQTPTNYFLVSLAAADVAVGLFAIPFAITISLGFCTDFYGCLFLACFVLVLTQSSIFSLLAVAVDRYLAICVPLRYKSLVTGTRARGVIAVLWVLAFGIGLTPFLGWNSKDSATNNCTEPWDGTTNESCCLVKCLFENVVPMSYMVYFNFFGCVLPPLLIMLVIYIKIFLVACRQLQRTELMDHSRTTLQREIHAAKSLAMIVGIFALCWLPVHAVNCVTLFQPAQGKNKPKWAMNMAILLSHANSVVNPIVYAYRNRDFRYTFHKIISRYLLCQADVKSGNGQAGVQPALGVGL
Summary of the method: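 Crude membranes came from CHO cells stably transfected with human A2B receptor, from a single high-speed spin. They were resuspended in 50 mM Tris/HCl, pH 7.4, and used immediately. Stimulation of adenylyl cyclase activity gave agonist EC50. […] Values are geometric means with 95% confidence intervals (n ≥ 3).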

[2] = system: formalin-induced nociceptive behavior; details: cited from earlier work; for effect on second phase of formalin test in presence of A1AR antagonist 29: with 29 (DPCPX) 3 mg/kg ip
A2B ARs [3] = target: T1, A2B ARs; details: hA2B; ref Petrelli et al.[7]; cited from earlier work
[4] = system: formalin-induced nociceptive behavior; assay: Formalin test; assay type: in vivo; details: mice; for effect of the combination of 28 and 31 in formalin test: 28 1 mg/kg ip + 31 1 mg/kg ip
hA2A receptor = hA2A receptor (Homo sapiens, UniProt P29274); details: ref Petrelli et al.[7]; cited from earlier work
mouse A1AR = details: cited from earlier work
hA1AR = target: T2, hA1AR (Homo sapiens, UniProt P30542); details: cited from earlier work
T2 sequence (P30542 1-326): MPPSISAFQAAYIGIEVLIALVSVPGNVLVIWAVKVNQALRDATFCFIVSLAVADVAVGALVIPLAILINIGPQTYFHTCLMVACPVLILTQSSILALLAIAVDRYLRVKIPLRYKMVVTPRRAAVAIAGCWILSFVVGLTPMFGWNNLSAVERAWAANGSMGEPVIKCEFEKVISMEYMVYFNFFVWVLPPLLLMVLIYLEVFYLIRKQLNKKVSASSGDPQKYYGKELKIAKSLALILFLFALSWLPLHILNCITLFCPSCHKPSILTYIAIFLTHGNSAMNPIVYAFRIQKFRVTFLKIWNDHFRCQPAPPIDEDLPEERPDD

hA2A receptor, sequence (P29274 whole entry): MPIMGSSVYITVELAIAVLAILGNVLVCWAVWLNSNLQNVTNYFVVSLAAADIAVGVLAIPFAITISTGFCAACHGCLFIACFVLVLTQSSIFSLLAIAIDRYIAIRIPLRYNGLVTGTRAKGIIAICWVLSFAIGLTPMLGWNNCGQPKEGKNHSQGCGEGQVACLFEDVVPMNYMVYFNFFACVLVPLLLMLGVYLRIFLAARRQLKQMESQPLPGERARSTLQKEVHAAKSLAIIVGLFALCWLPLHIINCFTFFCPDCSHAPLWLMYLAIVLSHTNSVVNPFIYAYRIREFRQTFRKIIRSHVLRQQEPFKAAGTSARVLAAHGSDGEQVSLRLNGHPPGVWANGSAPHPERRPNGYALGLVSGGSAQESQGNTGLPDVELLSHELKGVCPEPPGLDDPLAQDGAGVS

functional behaviour at hA2B receptor (A2B ARs [1]): partial A2BAR agonists
Structure (SMILES): CCn1nnc([C@H]2O[C@@H](n3cnc4c(NC5CC5)ncnc43)C(O)C2O)n1 (stereo in doubt) [Compound 1, (2R,3S,4R,5R)-2-(6-(Cyclopropylamino)-9H-purin-9-yl)-5-(2-ethyl-2H-tetrazol-5-yl)tetrahydrofuran-3,4-diol]

functional behaviour at hA2B receptor (A2B ARs [1]): partial A2BAR agonists
Structure (SMILES): CCn1nnc([C@H]2O[C@@H](n3cnc4c(NCc5cccc(F)c5)ncnc43)C(O)C2O)n1 (stereo in doubt) [Compound 9, (2R,3R,4S,5R)-2-(2-Ethyl-2H-tetrazol-5-yl)-5-(6-((3-fluorobenzyl)amino)-9H-purin-9-yl)tetrahydrofuran-3,4-diol]

Structure (SMILES): C[C@@]1(O)[C@H](O)[C@@H](CO)O[C@H]1n1cnc2c(NC3CCCC3)nc(Cl)nc21 [Compound 27, 2-chloro-2′-C-methyl-N^6-cyclopentyladenosine]
effect on second phase of formalin-induced hyperalgesia ([2]; 2.5–5 mg/kg ip): inhibited the second phase of formalin-induced hyperalgesia in a dose-dependent manner
effect on second phase of formalin test in presence of A1AR antagonist 29 [2]: blocked

Structure (SMILES): CCn1nnc([C@H]2O[C@@H](n3cnc4c(NC)nc(Cl)nc43)[C@H](O)[C@@H]2O)n1 [Compound 23]
efficacy (pag, partial agonist % efficacy) A2B (A2B ARs [3]): 75%

Structure (SMILES): CCn1nnc([C@H]2O[C@@H](n3cnc4c(NCc5cccc(I)c5)nc(Cl)nc43)[C@H](O)[C@@H]2O)n1 [Compound 26]
effect on formalin-induced nociceptive behavior ([4]; highest dose tested 1 mg/kg ip, 10 min before formalin): inactive
efficacy (pag, partial agonist % efficacy) A2B (A2B ARs [3]): 76%
efficacy (pag, partial agonist % efficacy) A2A (hA2A receptor): 75%

Structure (SMILES): CCn1nnc([C@H]2O[C@@H](n3cnc4c(NCc5cccc(Cl)c5)ncnc43)C(O)C2O)n1 (stereo in doubt) [Compound 11, (2R,3S,4R,5R)-2-(6-((3-Chlorobenzyl)amino)-9H-purin-9-yl)-5-(2-ethyl-2H-tetrazol-5-yl)tetrahydrofuran-3,4-diol]
effect on formalin-induced nociceptive behavior ([4]; 0.5–1.0 mg/kg ip, 10 min before formalin, P < 0.005): reduced the late nociceptive behavior induced by formalin in a dose-dependent manner

Structure (SMILES): O[C@@H]1[C@H](O)[C@@H](CCl)O[C@H]1n1cnc2c(NC3C[C@@H]4CC[C@@H]3C4)ncnc21 (mixture of isomers) [Compound 28, 5′-chloro-5′-deoxy-N^6-(±)-endo-norborn-2-yl)adenosine]
selectivity mouse A1AR vs A3AR (mouse A1AR): ~ 10 000 fold
effect of the combination of 28 and 31 in formalin test [4]: showed greater effects when combined in reducing both the first and the second phases of formalin test
effect on second phase of formalin-induced hyperalgesia ([2]; 1–2 mg/kg ip): inhibited the second phase of formalin-induced hyperalgesia in a dose-dependent manner
effect on second phase of formalin test in presence of A1AR antagonist 29 [2]: blocked
selectivity hA1AR vs hA3AR (hA1AR): ~ 2600 fold

functional behaviour at hA2B receptor (A2B ARs [1]): partial A2BAR agonists
Structure (SMILES): CCn1nnc([C@H]2O[C@@H](n3cnc4c(NCC5CC5)ncnc43)C(O)C2O)n1 (stereo in doubt) [Compound 3, (2R,3S,4R,5R)-2-(6-((Cyclopropylmethyl)amino)-9H-purin-9-yl)-5-(2-ethyl-2H-tetrazol-5-yl)tetrahydrofuran-3,4-diol]

Structure (SMILES): CNC(=O)[C@H]1O[C@@H](n2cnc3c(NCc4cccc(I)c4)nc(Cl)nc32)[C@H](O)[C@@H]1O [Compound 31, 2-chloro-N^6-(3-iodobenzyl)-5′-N-methylcarboxamidoadenosine]
effect of the combination of 22 and 31 in formalin test ([4]; 22 0.3 mg/kg ip + 31 1 mg/kg ip, 10 min before formalin, P < 0.005): completely erased the second phase and reduced the first phase of formalin-induced nociceptive behavior; also recorded: reduced completely the nocifensive behavior in both the first and the second phases of formalin test
effect of the combination of 28 and 31 in formalin test [4]: showed greater effects when combined in reducing both the first and the second phases of formalin test

From PMC5669264 (Journal of medicinal chemistry, 2017)
